# Only some compounds are listed: those with a hit (about 5.1% of all), similar ones and a draw of the others.
# STAT3 inh: IL-6 driven STAT3 reporter inhibitors, primary screen, U3A cells, luciferase, luminescence, MLSCN library; IL-6 STAT3-luciferase reporter; host cell line lacks STAT1; inhibition, % at 5.5 µM; 190,000 compounds, 0.89% hits;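 active means inhibition above the mean inhibition across all screened compounds plus 3 SD, cut at about 44% in these data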;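 further: 0% = DMSO only wells and 100% = 100 µM nifuroxazide control wells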
# STAT1 act: STAT1 signaling activators, primary screen, cell-based, HTS, luciferase reporter; NIH 3T3 STAT1-luciferase reporter, IFN-gamma, luminescence; 100% = IFN-gamma alone, no compound; activation (% of control), % at 5.5 µM; 200,000 compounds, 2.6% hits;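 active means activation above the screen-wide mean activation plus 3 SD, cut at about 130% in these data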;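 further: raw ratio to IFN-gamma control signal so 100% means no change and 0% no light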
# NF-kB expr up: activators of NF-kB expression in neurons, primary screen, cell-based, HTS; fold change at 12.5 µM; 190,000 compounds, 1.6% hits; human neuronal cells, NF-kB reporter expression; hits give high values; in the data active means fold change above about 3.3
# STAT3 act: IL-6 driven STAT3 reporter potentiators, primary screen, U3A cells, luciferase, luminescence, MLSCN library. AID 871, 2007. IL-6 STAT3-luciferase reporter; 100% = signal with IL-6 EC80 alone. activation (% of control), % at 5.6 µM. 190,000 compounds, 0.91% hits;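 active means activation above the screen-wide mean of compound activation plus 3 SD, cut at about 130% in these data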;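 further: 0% = background luminescence of wells with medium and substrate only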
#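 Assay system – human STAT1-deficient U3A cells with stable STAT3-luciferase reporter · Also added – IL-6 (33 ng/mL) · Schedule – compound 1 h, then IL-6 6 h at 37 °C · Technique – reporter luminescence signal · Evaluation – % activation versus median of IL-6-stimulated wells · Benchmarks – IL-6-only wells as 100% reference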
# STAT1 inh: STAT1 signaling inhibitors, primary screen, cell-based, HTS, luciferase reporter. NIH 3T3 STAT1-luciferase reporter, IFN-gamma, luminescence. inhibition, % at 5.5 µM. 200,000 compounds, 0.35% hits;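 active means inhibition above a set limit, the mean inhibition across all tested compounds plus 3 SD, cut at about 34% in these data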;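 further: 0% = IFN-gamma with DMSO and 100% = IFN-gamma with 300 µM nifuroxazide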
# APP 5'UTR act: activators of APP 5'UTR luciferase reporter, primary screen, SH-SY5Y cells; AID 1276, 2008; SH-SY5Y APP 5'UTR luciferase reporter, luminescence; zero percent = DMSO vehicle wells; 190,000 compounds, 1% hits; activation, % at 2 µM;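 active means activation above a set limit, based on mean plus 3 SD of controls, cut at about 140% in these data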
# Active calls of the source: *; nt = no result given.
SMILES,STAT3 inh,STAT1 act,NF-kB expr up,STAT3 act,STAT1 inh,APP 5'UTR act
CCC(C)(C)NC(=O)C(c1cccc(OC)c1OC)N(CCC(C)C)C(=O)CCC(=O)Nc1cc(C)on1 (configuration not stated),-11,95,1,113,5,-8
N/C(=N\OC(=O)c1ccc(Cl)cc1)c1cccnc1,16,127,2.5,87,-38,45
NC(=O)CSc1nnc(Cn2cnc3ccccc32)o1,7,91,1.4,99,8,1
Clc1ccc(N/N=C/c2cccnc2)cc1,10,111,1.8,96,-13,41
O=c1[nH]c(=O)c2nc(-c3ccc(Cl)cc3)cnc2[nH]1,13,110,1.2,93,-13,5
O=C(N/N=C/c1c[nH]c2ccccc12)c1ccn(Cc2ccc(Cl)cc2)n1,-43,93,0.6,135*,7,0
C#CCSc1nnc(-c2ccc(C)cc2)o1,20,129*,3.7*,84,-31,93
C#CCOCCOCCOCCNc1nc(N2CCN(C(=O)[C@H]([C@@H](C)CC)n3cc([C@@H](N)CC(C)C)nn3)CC2)nc(N2CCN(C(=O)[C@H]([C@@H](C)CC)n3cc([C@@H](N)CC(C)C)nn3)CC2)n1,nt,104,1.1,nt,-3,15
COc1ccc2cc(/C(C)=N/NC(=O)C3CC3)ccc2c1,-2,147*,2.4,103,-50,67
O=C(N/N=C/c1ccc([N+](=O)[O-])o1)c1cc(-c2cccc(Br)c2)nc2ccccc12,2,97,1.4,104,4,2
CCc1cc(C(c2ccc(F)cc2)N2CCOCC2)c(NC(=O)c2ccccc2)s1 (configuration not stated),2,97,1.3,102,4,-5
Cc1cccc(Nc2nnc(SCC(=O)Nc3ccccc3[N+](=O)[O-])s2)c1C,-20,106,1.1,119,-7,7
c1ccn2cc(CSC3=NCCS3)nc2c1,-6,130*,1.9,108,-30,51
CC(C)(O)c1cc(=O)sc2nc3ccccc3n12,-8,134*,3.6*,109,-41,78
Cc1cc2n(n1)C(c1c[nH]c3ccccc13)Nc1ccccc1-2 (configuration not stated),-41,97,1.2,139*,3,-7
Cc1ccccc1-n1c(C)nnc1SCc1nc2ccccc2s1,-44,132*,1.5,142*,-35,141*
Cc1ccc(Nc2n[nH]c(C)c2[N+](=O)[O-])cc1,-4,147*,3.1,103,-52,54
CCOC(=O)c1[nH]c2ccc(OCC)cc2c1CCCN1C(=O)c2ccccc2C1=O,8,99,0.7,96,2,6
Cc1ccc(NCC(=O)NNC2=NCCC2)c(C)c1,9,97,1.3,95,3,-6
Cc1cc2nc(C)c3c(n2n1)CCC3,10,106,1.1,97,-7,-15
CCOC(=S)SCc1cn2cccc(C)c2n1,2,95,3.8*,99,6,12
COc1ccc(C(=O)Nc2ccc(-c3cn4ccsc4n3)cc2)cc1S(=O)(=O)N1CCOCC1,32,89,0.82,79,12,-14
Cc1cccc(NC(=O)N2CCCC2C(=O)Nc2ccccc2)c1 (configuration not stated),4,103,1.1,100,-5,-13
COc1ccc(NC(=O)N2CCc3ccccc32)cc1,43,124,10*,64,-18,176*
COc1cc(OC)cc(-c2nc(-c3ccccc3)no2)c1,-6,121,2.1,108,-25,nt
SMILES,STAT3 inh,STAT1 act,NF-kB expr up,STAT3 act,STAT1 inh,APP 5'UTR act
C/C(=N\NC(=O)c1ccccn1)c1ccc(C(=O)O)s1,7,133*,1.1,99,-37,64
COc1ccc(-c2cc(C(=O)N3CCCCC3)no2)cc1OC,-10,132*,1.9,112,-35,46
O=C(NC(Cc1c[nH]c2ccccc12)C(=O)O)c1ccccc1 (configuration not stated),-3,85,1.1,105,16,-10
CC1(C)CC2CC(C)(CN2S(=O)(=O)c2ccc(C(=O)Nc3ccc(S(=O)(=O)N4CCOCC4)cc3)cc2)C1 (configuration not stated),36,87,0.8,69,15,5
COc1ccc(Cc2nnc(NS(=O)(=O)c3ccc(Cl)cc3)s2)cc1OC,0,98,1,102,0,9
Cc1ccc(C2NC(=O)NC3=C2CCc2ccccc23)cc1 (configuration not stated),-34,89,0.76,134*,13,79
CCOC(=O)c1ccc(N=C2SC(C(=O)Nc3ccc(C(=O)O)cc3)CC(=O)N2Cc2cccs2)cc1 (configuration not stated),3,100,nt,103,1,15
Cc1ccccc1Cn1c(=O)n(CC2CCC(C(=O)NCCc3ccccc3)CC2)c(=O)c2ccccc21 (configuration not stated),-12,99,1,112,1,-8
Cn1c(NCc2c(O)ccc3ccccc23)nc2ccccc21,-5,102,0.83,110,-2,-11
O=C(Nc1ccccc1N1CCOCC1)c1cccnc1Cl,7,100,1.1,100,-2,14
O=C(NC1CCCCC1)C(c1ccc2ncccc2c1)N(Cc1ccc2c(c1)OCO2)C(=O)c1cccs1 (configuration not stated),0,68,0.86,105,36*,-14
O=C1CC(Nc2ccc(N3CCOCC3)cc2)C(=O)N1Cc1ccccc1 (configuration not stated),6,89,1.2,97,12,4
COc1cccc(NC(=O)Nc2ccc(CC(=O)O)cc2)c1,-12,93,0.91,109,8,13
Cc1ccc([N+](=O)[O-])cc1N/C=C/C(=O)c1ccco1,-32,111,1.2,134*,-12,23
N#C/C(=C(/O)COC(=O)CSc1ccc2ccccc2c1)c1nc2ccccc2[nH]1,-4,102,3.5*,109,-2,8
O=C(NCC1CCCO1)C1CC(c2ccccc2Cl)=NO1 (configuration not stated),0,101,1.5,100,-2,0
CC(=O)Oc1c(-c2ccco2)oc2ccccc2c1=O,-1,110,0.97,108,-11,4
COc1ccc(/C=C/C(=O)c2ccccc2)c(OC)c1,-1,147*,7.7*,104,-51,236*
Nc1ccc2oc3ccc(N)cc3c(=O)c2c1,16,143*,2.1,87,-52,nt
O=C(Nc1cc([N+](=O)[O-])ccc1N1CCOCC1)c1ccco1,8,101,1.2,97,-4,3
COc1ccc(CC(=O)Nc2cccc(C(=O)Nc3cccc(C)c3)c2)cc1,29,99,1.4,80,0,2
COc1cc(/C=N/NC(N)=O)ccc1OCC(=O)Nc1cc(C)c(C)cc1Br,2,104,1.5,101,-5,4
Cn1c(SCCCC(=O)c2ccc(F)cc2)nnc1-c1ccncc1,6,103,0.85,98,-3,22
CCN=C1NN=C(c2cc(C)n(Cc3ccco3)c2C)CS1,82*,60,0.29,34,45*,20
O=c1cc(CN2CCc3ccccc32)nc2sccn12,-41,88,0.94,134*,6,2

# Compound activity (PubChem)
